Measurements as given in ChEMBL document CHEMBL4017539, “Oral Delivery of Propofol with Methoxymethylphosphonic Acid as the Delivery Vehicle” (J Med Chem, 2017).

Columns and labels:
[1] = tested on: Mus musculus; assay: Anesthetic activity in ICR mouse assessed as onset time for loss of righting reflex at 200 mg equiv/kg parent drug administered via oral gavage; type: functional
In short: (§1)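 Male and female ICR mice (20 ± 2 g), fasted overnight, dosed by gavage in 10% DMSO, 20% Solutol HS-15, 70% saline (n = 10/group for diastereoisomeric mixtures, n = 6/group for single diastereoisomers). Mice were placed on their backs until righting stopped. Read-outs were onset of LORR, anesthetic duration, percent with LORR and percent mortality per group.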

[2] = tested on: Mus musculus; assay: Anesthetic activity in ICR mouse assessed as anesthetic duration time at 200 mg equiv/kg parent drug administered via oral gavage; type: functional; in short: as §1
[3] = tested on: Mus musculus; assay: Anesthetic activity in ICR mouse assessed as loss of righting reflex at 200 mg equiv/kg parent drug administered via oral gavage relative to control; type: functional; in short: as §1
[4] = Toxicity in ICR mouse assessed as death at 200 mg equiv/kg parent drug administered via oral gavage relative to control; settings: in vivo; in short: as §1
[5] = Half life in Beagle dog at 2 mg/kg, iv administered as single bolus dose by LC-MS/MS analysis; type: ADME, organism-based, Canis lupus familiaris; settings: in vivo
In short: (§2)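 Beagle dogs (n=3/group) received a single i.v. bolus of parent drug, then after a one-week washout received the prodrug i.g. in 5% DMSO, 5% Solutol HS-15 (30%, w/v), 90% saline. Heparinized blood was taken to 24 h, and plasma was obtained at 2–8 °C and stored at -80 °C. Parent drug was measured by LC-MS/MS and analysed non-compartmentally. Oral bioavailability was oral versus i.v. exposure to the active compound.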

[6] = Half life in Beagle dog at 10 mg/kg, po by LC-MS/MS analysis; type: ADME, organism-based, Canis lupus familiaris; settings: in vivo; in short: as §2
[7] = Cmax in Beagle dog at 2 mg/kg, iv administered as single bolus dose by LC-MS/MS analysis; type: ADME, organism-based, Canis lupus familiaris; parameters: dose 2 mg/kg, route intravenous; settings: in vivo; in short: as §2
[8] = Cmax in Beagle dog at 10 mg/kg, po by LC-MS/MS analysis; type: ADME, organism-based, Canis lupus familiaris; parameters: dose 10 mg/kg, route oral; settings: in vivo; in short: as §2
[9] = AUC (0 to t) in Beagle dog at 2 mg/kg, iv administered as single bolus dose by LC-MS/MS analysis; type: ADME, organism-based, Canis lupus familiaris; settings: in vivo
[10] = AUC (0 to t) in Beagle dog at 10 mg/kg, po by LC-MS/MS analysis; type: ADME, organism-based, Canis lupus familiaris; settings: in vivo
[11] = Oral bioavailability in Beagle dog at 10 mg/kg by LC-MS/MS analysis; type: ADME, organism-based, Canis lupus familiaris; settings: in vivo; in short: as §2
[12] = Half life in Beagle dog at 3 mg/kg, iv administered as single bolus dose by LC-MS/MS analysis; settings: in vivo
[13] = Half life in Beagle dog at 6.9 mg/kg, po by LC-MS/MS analysis; settings: in vivo
[14] = in vivo; settings: Beagle, dog, iv, 3 mg/kg
[15] = in vivo; settings: Beagle, dog, po, 6.9 mg/kg
[16] = in vivo; settings: Beagle, dog, iv, 3 mg/kg; remark: listed apart in the source
[17] = in vivo; settings: Beagle, dog, po, 6.9 mg/kg; remark: listed apart in the source
[18] = in vivo; settings: Beagle, dog, po, 6.9 mg/kg; remark: listed apart in the source
[19] = tested on: Mus musculus; assay: Anesthetic activity in ICR mouse assessed as onset time for loss of righting reflex at 100 mg equiv/kg parent drug administered via oral gavage; type: functional; in short: as §1
[20] = tested on: Mus musculus; assay: Anesthetic activity in ICR mouse assessed as anesthetic duration time at 100 mg equiv/kg parent drug administered via oral gavage; type: functional; in short: as §1
[21] = tested on: Mus musculus; assay: Anesthetic activity in ICR mouse assessed as loss of righting reflex at 100 mg equiv/kg parent drug administered via oral gavage relative to control; type: functional; in short: as §1
[22] = Toxicity in ICR mouse assessed as death at 100 mg equiv/kg parent drug administered via oral gavage relative to control; settings: in vivo; in short: as §1
[23] = Half life in Beagle dog at 0.2 mg/kg, iv administered as single bolus dose by LC-MS/MS analysis; type: ADME, organism-based, Canis lupus familiaris; settings: in vivo
In short: (§3)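 Beagle dogs (n=3/group) received the parent drug as an intravenous bolus. Heparinized blood was drawn pre-dose and at 2, 5, 10, 20 and 30 min and 1, 2, 4, 6, 8, 10, 12 and 24 h. Plasma was separated by centrifugation at 2–8 °C and stored at -80 °C. Parent drug was measured by LC-MS/MS, and parameters were derived by non-compartmental analysis.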

[24] = AUC (0 to t) in Beagle dog at 0.2 mg/kg, iv administered as single bolus dose by LC-MS/MS analysis; type: ADME, organism-based, Canis lupus familiaris; settings: in vivo
[25] = Cmax in Beagle dog at 0.2 mg/kg, iv administered as single bolus dose by LC-MS/MS analysis; type: ADME, organism-based, Canis lupus familiaris; parameters: dose 0.2 mg/kg, route intravenous; settings: in vivo; in short: as §3
[26] = tested on: Mus musculus; assay: Sleep promoting activity in po dosed ICR mouse assessed as increase in pentobarbital induced sleep time administered 5 mins before pentobarbital injection; type: functional, organism-based
In short: (§4)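 Fasted male and female ICR mice (n=10/group) received vehicle or 55, 65 or 75 mg/kg orally in 10% DMSO, 20% Solutol HS-15 (30%, w/v), 70% saline, 5 min before pentobarbital 40 mg/kg i.p. Sleep duration ran from falling asleep to recovery of the righting reflex. Data are mean ± SEM versus vehicle.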

[27] = tested on: Mus musculus; assay: Sleep promoting activity in ICR mouse assessed as pentobarbital induced sleep time at 65 mg/kg, po administered 5 mins before pentobarbital injection (reference value: 33 +/- 20 min); type: functional; in short: as §4
[28] = tested on: Mus musculus; assay: Sleep promoting activity in ICR mouse assessed as pentobarbital induced sleep time at 75 mg/kg, po administered 5 mins before pentobarbital injection (reference value: 33 +/- 20 min); type: functional; in short: as §4
[29] = Half life in Beagle dog at 1 mg/kg, iv administered as single bolus dose by LC-MS/MS analysis; type: ADME, organism-based, Canis lupus familiaris; settings: in vivo; in short: as §2
[30] = AUC (0 to t) in Beagle dog at 1 mg/kg, iv administered as single bolus dose by LC-MS/MS analysis; type: ADME, organism-based, Canis lupus familiaris; settings: in vivo
[31] = Cmax in Beagle dog at 1 mg/kg, iv administered as single bolus dose by LC-MS/MS analysis; type: ADME, organism-based, Canis lupus familiaris; parameters: dose 1 mg/kg, route intravenous; settings: in vivo; in short: as §2

Structure (SMILES)	Time [1]	Time [2]	Activity [3]	mortality [4]	other results
CCOC(=O)[C@H](C)NP(=O)(COC)Oc1c(C(C)C)cccc1C(C)C (stereo partly specified)	4.5 min	60.31 min	100%	10%	
CC(C)c1cccc([C@H](C)C2CC2)c1O [CIPEPOFOL]					half-life [5]: 12 min; half-life [6]: 26.4 min; Cmax [7]: 1610 ng/mL; Cmax [8]: 233 ng/mL; AUC(0-t) [9]: 417 ng·h/mL; AUC(0-t) [10]: 162 ng·h/mL; bioavailability [11]: 7.7%
CC(C)c1cccc(C(C)C)c1O [PROPOFOL]					half-life [12]: 12 min; half-life [13]: 38.4 min; Cmax [14]: 2050 ng/mL; Cmax [15]: 97 ng/mL; AUC(0-t) [16]: 616 ng·h/mL; AUC(0-t) [17]: 102 ng·h/mL; bioavailability [18]: 7.3%
CCOC(=O)[C@H](C)N[P@@](=O)(COC)Oc1c(C(C)C)cccc1[C@H](C)C1CC1					Time [19]: 4.35 min; Time [20]: 85.23 min; Activity [21]: 100%; mortality [22]: 17%
CCOC(=O)[C@H](C)NP(=O)(CO)Oc1c(C(C)C)cccc1C(C)C (stereo partly specified)	6.91 min	19.19 min	40%	10%	
CCOC(=O)C(C)(C)NP(=O)(COC)Oc1c(C(C)C)cccc1C(C)C (stereo unspecified)	6.74 min	115.9 min	100%	20%	
COCP(=O)(N[C@@H](C)C(=O)OCc1ccccc1)Oc1c(C(C)C)cccc1C(C)C (stereo partly specified)	9.34 min	94.61 min	50%	10%	
CCOC(=O)[C@H](C)N[P@@](=O)(COC)Oc1c(C(C)C)cccc1C(C)C	9.68 min	47.24 min	33%	0%	
CCOC(=O)[C@H](C)NP(=O)(COC)Oc1c(C(C)C)cccc1[C@H](C)C1CC1 (stereo partly specified)					Time [19]: 4.49 min; Time [20]: 74.44 min; Activity [21]: 100%; mortality [22]: 50%
CCc1c2c(nc3ccc(O)cc13)-c1cc3c(c(=O)n1C2)COC(=O)[C@]3(O)CC [7-ETHYL-10-HYDROXYCAMPTOTHECIN]					half-life [5]: 160 min; Cmax [7]: 983 ng/mL; AUC(0-t) [9]: 410 ng·h/mL
CCOC(=O)CNP(=O)(COC)Oc1c(C(C)C)cccc1C(C)C (stereo unspecified)	14.37 min	32.48 min	70%	0%	
COCP(=O)(N[C@@H](C)C(=O)OC(C)C)Oc1c(C(C)C)cccc1C(C)C (stereo partly specified)	12.7 min	59.38 min	40%	0%	
CCOC(=O)[C@H](C)NP(=O)(CN1CCOCC1)Oc1c(C(C)C)cccc1C(C)C (stereo partly specified)	7.65 min	16.18 min	60%	10%	
CCOC(=O)[C@@H](C)NP(=O)(COC)Oc1c(C(C)C)cccc1C(C)C (stereo partly specified)	9.48 min	44.8 min	100%	10%	
C[C@]12CC[C@@H]3c4ccc(O)cc4CC[C@H]3[C@@H]1CC[C@@H]2O [ESTRADIOL]					half-life [23]: 16.2 min; AUC(0-t) [24]: 28 ng·h/mL; Cmax [25]: 76 ng/mL
CCOC(=O)[C@H](C)N[P@](=O)(COC)Oc1c(C(C)C)cccc1C(C)C	4.38 min	40.1 min	100%	0%	Activity [26]: Dose-dependent effect; Time [27]: 69 min; Time [28]: 82 min
COCP(=O)(N[C@@H](C)C(=O)OCC(C)C)Oc1c(C(C)C)cccc1C(C)C (stereo partly specified)	8.36 min	24.47 min	100%	10%	
C=CCN1CC[C@]23c4c5ccc(O)c4O[C@H]2C(=O)CC[C@@]3(O)[C@H]1C5 [NALOXONE]					half-life [6]: 539 min; Cmax [8]: 43 ng/mL; AUC(0-t) [10]: 117 ng·h/mL; bioavailability [11]: 9.6%; half-life [29]: 22.8 min; AUC(0-t) [30]: 122 ng·h/mL; Cmax [31]: 196 ng/mL
CCOC(=O)[C@H](C)N[P@](=O)(COC)Oc1c(C(C)C)cccc1[C@H](C)C1CC1					Time [19]: 3.98 min; Time [20]: 107.68 min; Activity [21]: 100%; mortality [22]: 0%
